{"source": "paper PMC9116722", "about": "(Cancer chemotherapy and pharmacology, 2022)", "assay": "Adverse events", "format": "in vivo, human", "method_in_brief": "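Patients with germline BRCA-mutated cancers, or BRCA-wildtype TNBC or platinum-refractory ovarian cancer, took oral drug continuously twice daily in 28-day cycles. There were nine dose levels from 50 to 500 mg BID under 3+3 escalation, run separately per cohort after the first DLT. Toxicities were graded by CTCAE v4.0, with DLTs assessed during cycle 1.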", "note": "Entries after “also recorded” stand apart in the source; their conditions may differ."}
{"smiles": "C[C@]1(c2nc3c(C(N)=O)cccc3[nH]2)CCCN1", "note": "[veliparib]", "values": [{"measurement": "Any Grade 3 toxicity", "setting": "BRCAmut, DL9 500/500 mg AM/PM", "result": "1 (14) number of patients (%)"}, {"measurement": "Any Grade 4 toxicity", "setting": "BRCAmut, DL9 500/500 mg AM/PM", "result": "1 (14) number of patients (%)"}, {"measurement": "Appendicitis, Grade 3", "setting": "BRCAmut, DL9 500/500 mg AM/PM", "result": "0 number of patients (%)"}, {"measurement": "Aspartate aminotransferase increased, Grade 3", "setting": "BRCAmut, DL9 500/500 mg AM/PM", "result": "0 number of patients (%)"}, {"measurement": "Dehydration, Grade 3", "setting": "BRCAmut, DL9 500/500 mg AM/PM", "result": "0 number of patients (%)"}, {"measurement": "Dyspnea, Grade 4", "setting": "BRCAmut, DL9 500/500 mg AM/PM", "result": "1 (14) number of patients (%)"}, {"measurement": "Fatigue, Grade 3", "setting": "BRCAmut, DL9 500/500 mg AM/PM", "result": "0 number of patients (%)"}, {"measurement": "Headache, Grade 3", "setting": "BRCAmut, DL9 500/500 mg AM/PM", "result": "0 number of patients (%)"}, {"measurement": "Hypophosphatemia, Grade 3", "setting": "BRCAmut, DL9 500/500 mg AM/PM", "result": "0 number of patients (%)"}, {"measurement": "Lymphocyte count decreased, Grade 3", "setting": "BRCAmut, DL9 500/500 mg AM/PM", "result": "1 (14) number of patients (%)"}, {"measurement": "Lymphocyte count decreased, Grade 4", "setting": "BRCAmut, DL9 500/500 mg AM/PM", "result": "0 number of patients (%)"}, {"measurement": "Nausea, Grade 3", "setting": "BRCAmut, DL9 500/500 mg AM/PM", "result": "0 number of patients (%)"}, {"measurement": "Platelet count decreased, Grade 4", "setting": "BRCAmut, DL9 500/500 mg AM/PM", "result": "1 (14) number of patients (%)"}, {"measurement": "Thromboembolic event, Grade 3", "setting": "BRCAmut, DL9 500/500 mg AM/PM", "result": "0 number of patients (%)"}, {"measurement": "Thromboembolic event, Grade 4", "setting": "BRCAmut, DL9 500/500 mg AM/PM", "result": "0 number of patients (%)"}, {"measurement": "Urinary tract infection, Grade 3", "setting": "BRCAmut, DL9 500/500 mg AM/PM", "result": "0 number of patients (%)"}, {"measurement": "Abdominal pain, Grade 3", "setting": "BRCAmut, all dose levels", "result": "2 (3) number of patients (%)"}, {"measurement": "Alkaline phosphatase increased, Grade 3", "setting": "BRCAmut, all dose levels", "result": "1 (1) number of patients (%)"}, {"measurement": "Anemia, Grade 3", "setting": "BRCAmut, all dose levels", "result": "1 (1) number of patients (%)"}, {"measurement": "Anemia, Grade 4", "setting": "BRCAmut, all dose levels", "result": "1 (1) number of patients (%)"}, {"measurement": "Any Grade 3/4 toxicity", "setting": "BRCAmut, all dose levels", "result": "17 (24) number of patients (%)"}, {"measurement": "Any Grade 3 toxicity", "setting": "BRCAmut, all dose levels", "result": "15 (21) number of patients (%)"}, {"measurement": "Any Grade 4 toxicity", "setting": "BRCAmut, all dose levels", "result": "3 (4) number of patients (%)"}, {"measurement": "Appendicitis, Grade 3", "setting": "BRCAmut, all dose levels", "result": "1 (1) number of patients (%)"}, {"measurement": "Aspartate aminotransferase increased, Grade 3", "setting": "BRCAmut, all dose levels", "result": "1 (1) number of patients (%)"}, {"measurement": "Dehydration, Grade 3", "setting": "BRCAmut, all dose levels", "result": "1 (1) number of patients (%)"}, {"measurement": "Dyspnea, Grade 4", "setting": "BRCAmut, all dose levels", "result": "1 (1) number of patients (%)"}, {"measurement": "Fatigue, Grade 3", "setting": "BRCAmut, all dose levels", "result": "1 (1) number of patients (%)"}, {"measurement": "Headache, Grade 3", "setting": "BRCAmut, all dose levels", "result": "1 (1) number of patients (%)"}, {"measurement": "Hypophosphatemia, Grade 3", "setting": "BRCAmut, all dose levels", "result": "1 (1) number of patients (%)"}, {"measurement": "Lymphocyte count decreased, Grade 3", "setting": "BRCAmut, all dose levels", "result": "9 (13) number of patients (%)"}, {"measurement": "Lymphocyte count decreased, Grade 4", "setting": "BRCAmut, all dose levels", "result": "1 (1) number of patients (%)"}, {"measurement": "Nausea, Grade 3", "setting": "BRCAmut, all dose levels", "result": "2 (3) number of patients (%)"}, {"measurement": "Platelet count decreased, Grade 4", "setting": "BRCAmut, all dose levels", "result": "1 (1) number of patients (%)"}, {"measurement": "Thromboembolic event, Grade 3", "setting": "BRCAmut, all dose levels", "result": "2 (3) number of patients (%)"}, {"measurement": "Thromboembolic event, Grade 4", "setting": "BRCAmut, all dose levels", "result": "1 (1) number of patients (%)"}, {"measurement": "Urinary tract infection, Grade 3", "setting": "BRCAmut, all dose levels", "result": "1 (1) number of patients (%)"}, {"measurement": "grade 3/4 decreased lymphocyte count", "setting": "BRCAwt group", "result": 18, "unit": "%"}, {"measurement": "incidence of grade 3/4 toxicity", "setting": "BRCAwt group", "result": 29, "unit": "%"}, {"measurement": "Any Grade 3 toxicity", "setting": "BRCAwt, DL1 50/50 mg AM/PM", "result": "0 number of patients (%)"}, {"measurement": "Basilic vein thrombosis, Grade 3", "setting": "BRCAwt, DL1 50/50 mg AM/PM", "result": "0 number of patients (%)"}, {"measurement": "Dyspnea, Grade 3", "setting": "BRCAwt, DL1 50/50 mg AM/PM", "result": "0 number of patients (%)"}, {"measurement": "Fatigue, Grade 3", "setting": "BRCAwt, DL1 50/50 mg AM/PM", "result": "0 number of patients (%)"}, {"measurement": "Hypophosphatemia, Grade 3", "setting": "BRCAwt, DL1 50/50 mg AM/PM", "result": "0 number of patients (%)"}, {"measurement": "Lymphocyte count decreased, Grade 3", "setting": "BRCAwt, DL1 50/50 mg AM/PM", "result": "0 number of patients (%)"}, {"measurement": "Any Grade 3 toxicity", "setting": "BRCAwt, DL2 100/50 mg AM/PM", "result": "1 (33) number of patients (%)"}, {"measurement": "Basilic vein thrombosis, Grade 3", "setting": "BRCAwt, DL2 100/50 mg AM/PM", "result": "0 number of patients (%)"}, {"measurement": "Dyspnea, Grade 3", "setting": "BRCAwt, DL2 100/50 mg AM/PM", "result": "0 number of patients (%)"}, {"measurement": "Fatigue, Grade 3", "setting": "BRCAwt, DL2 100/50 mg AM/PM", "result": "0 number of patients (%)"}, {"measurement": "Hypophosphatemia, Grade 3", "setting": "BRCAwt, DL2 100/50 mg AM/PM", "result": "0 number of patients (%)"}, {"measurement": "Lymphocyte count decreased, Grade 3", "setting": "BRCAwt, DL2 100/50 mg AM/PM", "result": "1 (33) number of patients (%)"}, {"measurement": "Any Grade 3 toxicity", "setting": "BRCAwt, DL3 100/100 mg AM/PM", "result": "0 number of patients (%)"}, {"measurement": "Basilic vein thrombosis, Grade 3", "setting": "BRCAwt, DL3 100/100 mg AM/PM", "result": "0 number of patients (%)"}, {"measurement": "Dyspnea, Grade 3", "setting": "BRCAwt, DL3 100/100 mg AM/PM", "result": "0 number of patients (%)"}, {"measurement": "Fatigue, Grade 3", "setting": "BRCAwt, DL3 100/100 mg AM/PM", "result": "0 number of patients (%)"}, {"measurement": "Hypophosphatemia, Grade 3", "setting": "BRCAwt, DL3 100/100 mg AM/PM", "result": "0 number of patients (%)"}, {"measurement": "Lymphocyte count decreased, Grade 3", "setting": "BRCAwt, DL3 100/100 mg AM/PM", "result": "0 number of patients (%)"}, {"measurement": "Any Grade 3 toxicity", "setting": "BRCAwt, DL6 200/200 mg AM/PM", "result": "2 (67) number of patients (%)"}, {"measurement": "Basilic vein thrombosis, Grade 3", "setting": "BRCAwt, DL6 200/200 mg AM/PM", "result": "1 (33) number of patients (%)"}, {"measurement": "Dyspnea, Grade 3", "setting": "BRCAwt, DL6 200/200 mg AM/PM", "result": "0 number of patients (%)"}, {"measurement": "Fatigue, Grade 3", "setting": "BRCAwt, DL6 200/200 mg AM/PM", "result": "0 number of patients (%)"}, {"measurement": "Hypophosphatemia, Grade 3", "setting": "BRCAwt, DL6 200/200 mg AM/PM", "result": "0 number of patients (%)"}, {"measurement": "Lymphocyte count decreased, Grade 3", "setting": "BRCAwt, DL6 200/200 mg AM/PM", "result": "1 (33) number of patients (%)"}, {"measurement": "Any Grade 3 toxicity", "setting": "BRCAwt, DL7 300/300 mg AM/PM", "result": "0 number of patients (%)"}, {"measurement": "Basilic vein thrombosis, Grade 3", "setting": "BRCAwt, DL7 300/300 mg AM/PM", "result": "0 number of patients (%)"}, {"measurement": "Dyspnea, Grade 3", "setting": "BRCAwt, DL7 300/300 mg AM/PM", "result": "0 number of patients (%)"}, {"measurement": "Fatigue, Grade 3", "setting": "BRCAwt, DL7 300/300 mg AM/PM", "result": "0 number of patients (%)"}, {"measurement": "Hypophosphatemia, Grade 3", "setting": "BRCAwt, DL7 300/300 mg AM/PM", "result": "0 number of patients (%)"}, {"measurement": "Lymphocyte count decreased, Grade 3", "setting": "BRCAwt, DL7 300/300 mg AM/PM", "result": "0 number of patients (%)"}, {"measurement": "Any Grade 3 toxicity", "setting": "BRCAwt, DL8 400/400 mg AM/PM", "result": "3 (43) number of patients (%)"}, {"measurement": "Basilic vein thrombosis, Grade 3", "setting": "BRCAwt, DL8 400/400 mg AM/PM", "result": "0 number of patients (%)"}, {"measurement": "Dyspnea, Grade 3", "setting": "BRCAwt, DL8 400/400 mg AM/PM", "result": "1 (14) number of patients (%)"}, {"measurement": "Fatigue, Grade 3", "setting": "BRCAwt, DL8 400/400 mg AM/PM", "result": "1 (14) number of patients (%)"}, {"measurement": "Hypophosphatemia, Grade 3", "setting": "BRCAwt, DL8 400/400 mg AM/PM", "result": "1 (14) number of patients (%)"}, {"measurement": "Lymphocyte count decreased, Grade 3", "setting": "BRCAwt, DL8 400/400 mg AM/PM", "result": "1 (14) number of patients (%)"}, {"measurement": "Any Grade 3 toxicity", "setting": "BRCAwt, all dose levels", "result": "8 (29) number of patients (%)"}, {"measurement": "Basilic vein thrombosis, Grade 3", "setting": "BRCAwt, all dose levels", "result": "1 (4) number of patients (%)"}, {"measurement": "Dyspnea, Grade 3", "setting": "BRCAwt, all dose levels", "result": "1 (4) number of patients (%)"}, {"measurement": "Fatigue, Grade 3", "setting": "BRCAwt, all dose levels", "result": "1 (4) number of patients (%)"}, {"measurement": "Hypophosphatemia, Grade 3", "setting": "BRCAwt, all dose levels", "result": "1 (4) number of patients (%)"}, {"measurement": "Lymphocyte count decreased, Grade 3", "setting": "BRCAwt, all dose levels", "result": "5 (18) number of patients (%)"}, {"measurement": "patients who came off study after non-dose limiting nausea", "setting": "DL7-DL9", "result": 6, "unit": "patients"}, {"measurement": "all-grade decreased lymphocyte count (lymphopenia)", "setting": "all patients", "result": 38, "unit": "%"}, {"measurement": "all-grade nausea", "setting": "all patients", "result": 65, "unit": "%"}, {"measurement": "grade 3/4 lymphopenia", "setting": "all patients", "result": 15, "unit": "%"}, {"measurement": "grade 3 or 4 anemia", "setting": "all patients", "result": 6, "unit": "%"}, {"measurement": "overall tolerability", "setting": "continuous single-agent", "result": "safe and tolerable; also recorded: well-tolerated"}]}
